Results: ChEMBL document CHEMBL3739273, “Synthesis, biological activity evaluation and molecular docking studies of novel coumarin substituted thiazolyl-3-aryl-pyrazole-4-carbaldehydes” (Bioorg Med Chem Lett, 2015)
≈ marks a conversion by molar mass, not a printed value. Calls of active or inactive are those of the source. No cut-off for these calls is given here.

System: Bacillus cereus
Test: Bactericidal activity against Bacillus cereus ATCC 14579 after 24 hrs
Assay type: functional
Conditions: ATCC 14579, 24 h, read-out: MBC99.9
Method in brief: (§1)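 MBC determined by a standard MBC protocol alongside the MIC, with values in µg/mL. Gentamycin sulfate and ampicillin were the references.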

`O=Cc1cn(-c2nc(-c3cc4cc(Br)cc(Br)c4oc3=O)cs2)nc1-c1ccccc1` and `O=Cc1cn(-c2nc(-c3cc4c(ccc5ccccc54)oc3=O)cs2)nc1-c1ccccc1` are within 1.5-fold of each other in MBC: 240 µg/mL (≈ 431 µM) for the first, 275 µg/mL (≈ 612 µM) for the second.

System: Klebsiella pneumoniae
Test: Antibacterial activity against Klebsiella pneumoniae ATCC 43816 assessed as growth inhibition at 100 ug/ml after 24 hrs by agar well diffusion method
Assay type: functional
Conditions: not given
Method in brief: (§2)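 Agar well diffusion. Compounds were tested at 10, 20, 100, 200 and 300 µg/mL, and the zone of inhibition was measured in mm. Gentamycin sulfate was the reference drug.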

In the case of `O=Cc1cn(-c2nc(-c3cc4cc(Br)cc(Br)c4oc3=O)cs2)nc1-c1ccccc1`, the “growth inhibition (GI)” value is reported as “Active”.

System: MCF7
Test: Anticancer activity against human MCF7 cells assessed as cell viability after 48 hrs by MTT assay
Assay type: functional, cell-based
Conditions: MCF7, 48 h
Method in brief: (§3)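 MTT cytotoxicity assay in human DU-145 prostate, MCF-7 breast and HeLa cervical cancer cell lines. Doxorubicin was the reference drug.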

Compared with `O=Cc1cn(-c2nc(-c3cc4cc(Br)cc(Br)c4oc3=O)cs2)nc1-c1ccccc1`, `O=Cc1cn(-c2nc(-c3cc4c(ccc5ccccc54)oc3=O)cs2)nc1-c1ccccc1` is 1.8-fold higher in IC50: 22.2 µM for the first, 39.5 µM for the second. The first is the more potent here.

System: Proteus vulgaris
Test: Antibacterial activity against Proteus vulgaris ATCC 13315 assessed as growth inhibition at 100 ug/ml after 24 hrs by agar well diffusion method
Assay type: functional
Conditions: not given
Method in brief: as §2

With `O=Cc1cn(-c2nc(-c3cc4cc(Br)cc(Br)c4oc3=O)cs2)nc1-c1ccccc1` the “growth inhibition (GI)” value was “Active”.

System: not listed separately
Test: n-Octanol-phosphate buffer partition coefficient, log P of the compound at pH 7.4 after 30 mins by shake flask method
Assay type: physicochemical
Conditions: not given
Method in brief: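 Shake-flask partition between n-octanol and 50 mM phosphate buffer, pH 7.4. P calculated and expressed as logP.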

First: O=Cc1cn(-c2nc(-c3cc4cc(Br)cc(Br)c4oc3=O)cs2)nc1-c1ccccc1
Second: O=Cc1cn(-c2nc(-c3cc4c(ccc5ccccc54)oc3=O)cs2)nc1-c1ccccc1
The logD at 0.5 h of the first is lower: 3.11 for the first, 3.54 for the second.

System: Staphylococcus aureus
Test: Antibacterial activity against methicillin-resistant Staphylococcus aureus NCTC 13616 after 24 hrs by microtiter plate method
Assay type: functional
Conditions: NCTC 13616, 24 h

`O=Cc1cn(-c2nc(-c3cc4cc(Br)cc(Br)c4oc3=O)cs2)nc1-c1ccccc1` and `O=Cc1cn(-c2nc(-c3cc4c(ccc5ccccc54)oc3=O)cs2)nc1-c1ccccc1` are within 1.5-fold of each other in MIC: 117 µg/mL (≈ 210 µM) for the first, 135 µg/mL (≈ 300 µM) for the second.

System: Staphylococcus aureus
Test: Antibacterial activity against methicillin-resistant Staphylococcus aureus NCTC 13616 assessed as growth inhibition at 100 ug/ml after 24 hrs by agar well diffusion method
Assay type: functional, organism-based
Conditions: not given
Method in brief: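 Agar well diffusion assay with compounds applied to wells at several concentrations, including the 100 level reported here. The zone of inhibition was measured in mm. Gentamycin sulfate was the standard drug.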

With `O=Cc1cn(-c2nc(-c3cc4cc(Br)cc(Br)c4oc3=O)cs2)nc1-c1ccccc1` the “growth inhibition (GI)” value was “Active”.

System: Proteus vulgaris
Test: Bactericidal activity against Proteus vulgaris ATCC 13315 after 24 hrs
Assay type: functional
Conditions: ATCC 13315, 24 h, read-out: MBC99.9
Method in brief: as §1

`O=Cc1cn(-c2nc(-c3cc4cc(Br)cc(Br)c4oc3=O)cs2)nc1-c1ccccc1` and `O=Cc1cn(-c2nc(-c3cc4c(ccc5ccccc54)oc3=O)cs2)nc1-c1ccccc1` are within 1.5-fold of each other in MBC: 240 µg/mL (≈ 431 µM) for the first, 300 µg/mL (≈ 667 µM) for the second.

System: Klebsiella pneumoniae
Test: Bactericidal activity against Klebsiella pneumoniae ATCC 43816 after 24 hrs
Assay type: functional
Conditions: ATCC 43816, 24 h, read-out: MBC99.9
Method in brief: as §1

`O=Cc1cn(-c2nc(-c3cc4cc(Br)cc(Br)c4oc3=O)cs2)nc1-c1ccccc1` and `O=Cc1cn(-c2nc(-c3cc4c(ccc5ccccc54)oc3=O)cs2)nc1-c1ccccc1` are within 1.5-fold of each other in MBC: 240 µg/mL (≈ 431 µM) for the first, 225 µg/mL (≈ 501 µM) for the second.

System: HeLa
Test: Anticancer activity against human HeLa cells assessed as cell viability after 48 hrs by MTT assay
Assay type: functional, cell-based
Conditions: not given
Method in brief: as §3

`O=Cc1cn(-c2nc(-c3cc4cc(Br)cc(Br)c4oc3=O)cs2)nc1-c1ccccc1` and `O=Cc1cn(-c2nc(-c3cc4c(ccc5ccccc54)oc3=O)cs2)nc1-c1ccccc1` are within 1.5-fold of each other in IC50: 13.7 µM for the first, 13.1 µM for the second.

System: Bacillus spizizenii
Test: Antibacterial activity against Bacillus subtilis ATCC 6633 after 24 hrs by microtiter plate method
Assay type: functional
Conditions: ATCC 6633, 24 h
Method in brief: (§4)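 Test concentrations reported in µg/mL. Gentamycin sulfate and ampicillin were the reference drugs.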

`O=Cc1cn(-c2nc(-c3cc4cc(Br)cc(Br)c4oc3=O)cs2)nc1-c1ccccc1` and `O=Cc1cn(-c2nc(-c3cc4c(ccc5ccccc54)oc3=O)cs2)nc1-c1ccccc1` are within 1.5-fold of each other in MIC: 118 µg/mL (≈ 212 µM) for the first, 123 µg/mL (≈ 273 µM) for the second.

System: Bacillus spizizenii
Test: Bactericidal activity against Bacillus subtilis ATCC 6633 after 24 hrs
Assay type: functional
Conditions: ATCC 6633, 24 h, read-out: MBC99.9
Method in brief: as §1

`O=Cc1cn(-c2nc(-c3cc4cc(Br)cc(Br)c4oc3=O)cs2)nc1-c1ccccc1` and `O=Cc1cn(-c2nc(-c3cc4c(ccc5ccccc54)oc3=O)cs2)nc1-c1ccccc1` are the same in MBC: 240 µg/mL (≈ 431 µM) for the first, 240 µg/mL (≈ 534 µM) for the second.

System: Klebsiella pneumoniae
Test: Antibacterial activity against Klebsiella pneumoniae ATCC 43816 after 24 hrs by microtiter plate method
Assay type: functional
Conditions: ATCC 43816, 24 h
Method in brief: as §4

`O=Cc1cn(-c2nc(-c3cc4cc(Br)cc(Br)c4oc3=O)cs2)nc1-c1ccccc1` and `O=Cc1cn(-c2nc(-c3cc4c(ccc5ccccc54)oc3=O)cs2)nc1-c1ccccc1` are within 1.5-fold of each other in MIC: 119 µg/mL (≈ 214 µM) for the first, 150 µg/mL (≈ 334 µM) for the second.

System: Escherichia coli
Test: Antibacterial activity against Escherichia coli ATCC 8739 after 24 hrs by microtiter plate method
Assay type: functional
Conditions: ATCC 8739, 24 h
Method in brief: as §4

`O=Cc1cn(-c2nc(-c3cc4cc(Br)cc(Br)c4oc3=O)cs2)nc1-c1ccccc1` and `O=Cc1cn(-c2nc(-c3cc4c(ccc5ccccc54)oc3=O)cs2)nc1-c1ccccc1` are within 1.5-fold of each other in MIC: 116 µg/mL (≈ 207 µM) for the first, 133 µg/mL (≈ 295 µM) for the second.

System: Escherichia coli
Test: Antibacterial activity against Escherichia coli ATCC 8739 assessed as growth inhibition at 100 ug/ml after 24 hrs by agar well diffusion method
Assay type: functional
Conditions: not given
Method in brief: as §2

In the case of `O=Cc1cn(-c2nc(-c3cc4cc(Br)cc(Br)c4oc3=O)cs2)nc1-c1ccccc1`, the “growth inhibition (GI)” value is reported as “Active”.

System: Bacillus spizizenii
Test: Antibacterial activity against Bacillus subtilis ATCC 6633 assessed as growth inhibition at 100 ug/ml after 24 hrs by agar well diffusion method
Assay type: functional, organism-based
Conditions: not given
Method in brief: as §2

In the case of `O=Cc1cn(-c2nc(-c3cc4cc(Br)cc(Br)c4oc3=O)cs2)nc1-c1ccccc1`, the “growth inhibition (GI)” value is reported as “Active”.

System: Proteus vulgaris
Test: Antibacterial activity against Proteus vulgaris ATCC 13315 after 24 hrs by microtiter plate method
Assay type: functional
Conditions: ATCC 13315, 24 h
Method in brief: as §4

`O=Cc1cn(-c2nc(-c3cc4cc(Br)cc(Br)c4oc3=O)cs2)nc1-c1ccccc1` and `O=Cc1cn(-c2nc(-c3cc4c(ccc5ccccc54)oc3=O)cs2)nc1-c1ccccc1` are within 1.5-fold of each other in MIC: 120 µg/mL (≈ 215 µM) for the first, 150 µg/mL (≈ 334 µM) for the second.

System: Escherichia coli
Test: Bactericidal activity against Escherichia coli ATCC 8739 after 24 hrs
Assay type: functional
Conditions: ATCC 8739, 24 h, read-out: MBC99.9
Method in brief: as §1

Compared with `O=Cc1cn(-c2nc(-c3cc4cc(Br)cc(Br)c4oc3=O)cs2)nc1-c1ccccc1`, `O=Cc1cn(-c2nc(-c3cc4c(ccc5ccccc54)oc3=O)cs2)nc1-c1ccccc1` is 1.5-fold higher in MBC: 170 µg/mL (≈ 305 µM) for the first, 260 µg/mL (≈ 578 µM) for the second.

System: not listed separately
Test: Anticancer activity against human DU145 cells assessed as cell viability after 48 hrs by MTT assay
Assay type: functional, cell-based
Conditions: DU-145, 48 h
Method in brief: as §3

First: O=Cc1cn(-c2nc(-c3cc4cc(Br)cc(Br)c4oc3=O)cs2)nc1-c1ccccc1
Second: O=Cc1cn(-c2nc(-c3cc4c(ccc5ccccc54)oc3=O)cs2)nc1-c1ccccc1
The IC50 of the first is 2.4-fold higher: 28 µM for the first, 11.9 µM for the second. The second is the more potent here.

System: Bacillus cereus
Test: Antibacterial activity against Bacillus cereus ATCC 14579 assessed as growth inhibition at 100 ug/ml after 24 hrs by agar well diffusion method
Assay type: functional
Conditions: not given
Method in brief: as §2

In the case of `O=Cc1cn(-c2nc(-c3cc4cc(Br)cc(Br)c4oc3=O)cs2)nc1-c1ccccc1`, the “growth inhibition (GI)” value is reported as “Active”.

System: Bacillus cereus
Test: Antibacterial activity against Bacillus cereus ATCC 14579 after 24 hrs by microtiter plate method
Assay type: functional
Conditions: ATCC 14579, 24 h
Method in brief: as §4

`O=Cc1cn(-c2nc(-c3cc4cc(Br)cc(Br)c4oc3=O)cs2)nc1-c1ccccc1` and `O=Cc1cn(-c2nc(-c3cc4c(ccc5ccccc54)oc3=O)cs2)nc1-c1ccccc1` are within 1.5-fold of each other in MIC: 119 µg/mL (≈ 214 µM) for the first, 139 µg/mL (≈ 309 µM) for the second.

Target: T1, Cytochrome P450 2A6 (Homo sapiens, UniProt P11509)
T1 sequence (P11509 whole entry): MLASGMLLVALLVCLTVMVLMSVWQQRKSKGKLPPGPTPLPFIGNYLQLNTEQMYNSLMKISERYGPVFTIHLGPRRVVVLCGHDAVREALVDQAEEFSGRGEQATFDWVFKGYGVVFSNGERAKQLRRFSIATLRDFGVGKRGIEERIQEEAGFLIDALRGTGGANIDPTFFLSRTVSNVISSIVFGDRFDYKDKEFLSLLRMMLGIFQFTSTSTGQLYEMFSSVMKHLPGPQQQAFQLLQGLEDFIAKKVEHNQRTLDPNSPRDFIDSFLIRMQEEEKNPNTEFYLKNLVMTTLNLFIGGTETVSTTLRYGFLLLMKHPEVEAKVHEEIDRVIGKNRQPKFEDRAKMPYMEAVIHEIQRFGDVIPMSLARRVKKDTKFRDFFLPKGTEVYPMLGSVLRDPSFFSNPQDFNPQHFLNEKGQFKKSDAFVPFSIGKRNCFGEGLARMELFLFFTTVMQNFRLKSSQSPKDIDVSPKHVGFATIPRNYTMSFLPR
Test: Inhibition of human microsomal CYP2A6
Assay type: ADME
Conditions: not given

Going from `O=Cc1cn(-c2nc(-c3cc4cc(Br)cc(Br)c4oc3=O)cs2)nc1-c1ccccc1` to `O=Cc1cn(-c2nc(-c3cc4c(ccc5ccccc54)oc3=O)cs2)nc1-c1ccccc1`, the Ki falls from 3.41 nM to 0.057 nM (60-fold).

System: Staphylococcus aureus
Test: Bactericidal activity against methicillin-resistant Staphylococcus aureus NCTC 13616 after 24 hrs
Assay type: functional
Conditions: NCTC 13616, 24 h, read-out: MBC99.9
Method in brief: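 MBC determined by a standard MBC protocol run alongside the MIC determination. Gentamycin sulfate and ampicillin served as reference drugs.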

First: O=Cc1cn(-c2nc(-c3cc4cc(Br)cc(Br)c4oc3=O)cs2)nc1-c1ccccc1
Second: O=Cc1cn(-c2nc(-c3cc4c(ccc5ccccc54)oc3=O)cs2)nc1-c1ccccc1
The MBC of the first is 1.5-fold lower: 175 µg/mL (≈ 314 µM) for the first, 270 µg/mL (≈ 601 µM) for the second.
